Experimental data pooled from the literature.
Target: Mitogen-activated protein kinase kinase kinase 10 (MAP3K10, Homo sapiens, UniProt Q02779)

CNCc1ccccc1-c1csc([C@@H](C)Nc2nc(C)nc3cc(OC)c(OC)cc23)c1 — remaining binding (cell-free assay, competition with immobilised ligand; 1 µM): 96%
O=C(Nc1cnn(-c2csc(C(=O)NC3COC3)c2)c1)Nc1ccccc1Cl — remaining activity (enzyme activity, inhibitor; 5 µM): 98.5%
CCS(=O)(=O)c1cc2cc(C[C@](O)(CC(C)(C)c3ccc(F)cc3C(N)=O)C(F)(F)F)[nH]c2cn1 — remaining binding (cell-free assay, competition with immobilised ligand; 1 µM): 100%
CC/C(=N\NC(=O)NCc1cccc(O)c1)c1ccc(O)c(C)c1O — inhibition (enzyme activity, inhibitor; 0.1 µM): 6.2%
CS(=O)(=O)NCC[C@H](NC(=O)c1cncc2c1cnn2-c1ccc(F)cc1)c1ccnc(S(C)(=O)=O)c1 — remaining binding (cell-free assay, competition with immobilised ligand; 1 µM): 75%
Cc1cc(NC(=O)c2cccc3cc(-c4cccc5[nH]nc(N)c45)ccc23)ccc1F — activity vs control (enzyme activity, inhibitor; 0.1 µM): 98%
C[C@@H]1CCN(C(=O)CC#N)C[C@@H]1N(C)c1ncnc2[nH]ccc12 — remaining signal (cell-free assay, inhibitor; 0.5 µM): 105%
Cn1nc(C(=O)NCc2ccc(C(=O)O)cc2)cc1-c1ccc2[nH]ccc2c1 — remaining binding (cell-free assay, competition with immobilised ligand; 0.1 µM): 100%
O=C1NC(=O)c2cc(Nc3ccc(F)cc3)c(Nc3ccc(F)cc3)cc21 — remaining signal (cell-free assay; 0.5 µM): 90.6%
Nc1ncnc2occ(-c3ccc(NC(=O)Nc4cc(C(F)(F)F)ccc4F)cc3)c12 — remaining signal (cell-free assay, inhibitor; 20 µM): 0%
Cc1ccc(C(=O)NCc2ccsc2)cc1C#Cc1cn(C(C)C)c2ncnc(N)c12 — activity vs control (enzyme activity, inhibitor; 1 µM): 5%
CC(C)(O)c1cncc(-c2nc3ccc(F)cc3n2C2CC2)c1 — remaining binding (cell-free assay, competition with immobilised ligand; 1 µM): 100%
Cc1sc(C(=O)NC2COC2)cc1-n1cc(NC(=O)Nc2c(F)cccc2Cl)cn1 — remaining activity (enzyme activity, inhibitor; 10 µM): 90.8%
CC(C)(C)c1nc2c(s1)c1nc(N)ncc1c1ccc(NS(=O)(=O)c3c(F)cccc3F)c(F)c12 — remaining activity (enzyme activity, inhibitor, radiometric; 1 µM): 102%
O=C1Nc2ccc(Cl)cc2C1=Cc1cc(Cl)c(O)c(Cl)c1 — remaining signal (cell-free assay; 0.5 µM): 86.8%
COc1cc(Cl)c(C(=O)N[C@@H](CN[C@H]2CC[C@@H](N)CC2)Cc2ccc(C#N)cc2)cc1-c1ccc(CN[C@H](C)c2ccc(C)cc2)o1 — remaining activity (enzyme activity, inhibitor; 1 µM): 97%
COc1cc2c(N3CCN(C(=O)Nc4ccc(OC(C)C)cc4)CC3)ncnc2cc1OCCCN1CCCCC1 — remaining signal (cell-free assay; 0.5 µM): 101%
CCCCNc1ncc2c(-c3ccc(F)cc3)nn(C[C@H]3CC[C@H](N)CC3)c2n1 — inhibition (target engagement in cells, inhibitor, chemoproteomics; 20 mM): 65.4%
